# From BindingDB's records for doi:10.1021/jm950700s (Schering-Plough Research Institute, 1997)
# Experiments:
# [1] = target: Potassium-transporting ATPase alpha chain 1/subunit beta (Oryctolagus cuniculus); experiment: Inhibition of H+/K+ ATPase as reduced acid formation in rabbit gastric glands
# [2] = target: Potassium-transporting ATPase (Sus scrofa, UniProt P19156); experiment: Inhibition of purified H+/K+ ATPase at pH 7.4 as released inorganic phosphate from ATP using hog stomach gastric membrane vesicles
# Potassium-transporting ATPase, sequence (P19156 whole entry, looked up): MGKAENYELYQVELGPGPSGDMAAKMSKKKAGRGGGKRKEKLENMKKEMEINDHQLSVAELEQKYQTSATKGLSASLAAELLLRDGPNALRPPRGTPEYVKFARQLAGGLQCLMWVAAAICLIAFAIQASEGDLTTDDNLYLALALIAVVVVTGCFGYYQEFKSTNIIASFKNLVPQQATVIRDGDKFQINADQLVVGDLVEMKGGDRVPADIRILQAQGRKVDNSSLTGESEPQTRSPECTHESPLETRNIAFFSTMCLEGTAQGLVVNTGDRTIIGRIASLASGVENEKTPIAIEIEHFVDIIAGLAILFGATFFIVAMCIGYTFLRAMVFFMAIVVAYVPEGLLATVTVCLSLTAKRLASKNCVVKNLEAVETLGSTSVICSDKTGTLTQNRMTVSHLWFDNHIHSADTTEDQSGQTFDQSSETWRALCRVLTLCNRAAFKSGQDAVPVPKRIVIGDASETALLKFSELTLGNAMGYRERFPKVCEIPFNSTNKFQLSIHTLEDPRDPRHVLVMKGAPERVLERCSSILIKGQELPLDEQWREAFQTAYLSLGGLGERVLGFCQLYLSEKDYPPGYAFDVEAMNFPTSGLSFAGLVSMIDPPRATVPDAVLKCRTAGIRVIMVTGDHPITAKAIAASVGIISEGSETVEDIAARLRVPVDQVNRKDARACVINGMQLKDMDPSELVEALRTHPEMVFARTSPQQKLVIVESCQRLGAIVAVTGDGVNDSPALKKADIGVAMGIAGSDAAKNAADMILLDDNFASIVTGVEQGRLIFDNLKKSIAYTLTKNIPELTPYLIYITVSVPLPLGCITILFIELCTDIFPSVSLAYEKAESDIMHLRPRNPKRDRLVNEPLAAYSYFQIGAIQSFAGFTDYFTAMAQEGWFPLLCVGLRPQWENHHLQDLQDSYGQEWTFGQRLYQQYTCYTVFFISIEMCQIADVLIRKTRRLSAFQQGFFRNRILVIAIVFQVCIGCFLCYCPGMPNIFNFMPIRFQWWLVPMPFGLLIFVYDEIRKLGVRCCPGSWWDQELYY
# Procedure, shortened: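 Gastric membrane vesicles from hog stomach were prepared by differential and zonal density gradient centrifugation. Activity was read as inorganic phosphate released from ATP at pH 7.4. Protein was measured by the Bradford method against a gammaglobulin standard.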
Structure (SMILES),IC50 [1],IC50 [2]
Cc1nc2c(C/C=C/c3ccccc3)cccn2c1CC#N,442 µM,206 µM
Cc1nc2c(OCc3ccccc3)nccn2c1N,,178 µM
